# SENP8 block-1: inhibitors of human SENP8 protease | Q96LD8 | purified SENP8, Z-RLRGG-aminoluciferin cleavage, luminescence | inhibition, % at 10 µM | hit rate 1.2% among 330,000 | AID 2540; in the data active = inhibition above about 50%
# SENP8 block-2: inhibitors of human SENP8 protease | Q96LD8 | recombinant SENP8, Nedd8 substrate fluorescence | inhibition, % at 20 µM | hit rate 0.64% among 360,000 | AID 602440; in the data active = inhibition mostly above about 40%, no sharp cut-off; inactive = mostly below about 27%
# SENP6 inh: blocks the human protease SENP6; inhibition, % at 10 µM; Recombinant SENP6 catalytic domain, aminoluciferin luminescence; Q9GZR1; hit rate 1.8% among 330,000;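 active = inhibition above about 50% at the single tested dose, limit read from the data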;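 also: plate controls were DMSO wells with enzyme for no effect and DMSO wells lacking enzyme for full effect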
# Target sequence (Q9GZR1 628-1112 limits assumed): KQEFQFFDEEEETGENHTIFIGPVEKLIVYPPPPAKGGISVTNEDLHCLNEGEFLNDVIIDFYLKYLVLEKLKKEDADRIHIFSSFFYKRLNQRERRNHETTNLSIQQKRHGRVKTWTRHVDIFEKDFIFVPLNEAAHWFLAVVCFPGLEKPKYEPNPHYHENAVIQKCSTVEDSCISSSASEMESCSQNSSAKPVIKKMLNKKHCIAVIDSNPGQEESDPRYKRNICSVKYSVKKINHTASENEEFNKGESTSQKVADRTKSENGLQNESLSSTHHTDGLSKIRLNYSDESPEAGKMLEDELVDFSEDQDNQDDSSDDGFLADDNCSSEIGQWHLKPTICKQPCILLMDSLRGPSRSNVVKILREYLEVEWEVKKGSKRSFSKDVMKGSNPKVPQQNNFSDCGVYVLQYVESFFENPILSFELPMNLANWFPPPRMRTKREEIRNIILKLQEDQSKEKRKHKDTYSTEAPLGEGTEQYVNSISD
# SENP7 inh: blocks the human protease SENP7; Q9BQF6; recombinant SENP7, Z-RLRGG-aminoluciferin luminescence, 40 min; inhibition, % at 5 µM; hit rate 1.5% among 330,000; AID 434973;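 active = inhibition above about 50% at the single test dose, limit read from the data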;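 also: plate controls were DMSO with enzyme for no effect and no enzyme buffer wells for full effect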
# Apaf-1 inh: blocks human Apaf-1 apoptosome activity. hit rate 0.71% among 330,000. O14727. reconstituted apoptosome caspase-3 activity, DEVD-Rh110 fluorescence. inhibition, % at 20 µM; active = inhibition of at least 40% at 20 µM;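 also: plate controls were DMSO wells for no effect and DEVD-CHO caspase inhibitor wells for full effect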
#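 Material: biochemical Apaf-1 apoptosome reconstitution. Medium: Hepes buffer, pH 7.5. Also added: cytochrome c activation, bis-DEVD rhodamine 110 substrate. Timing: 30 min compound preincubation, 50 min activation, room temperature. Measured by: rhodamine 110 fluorescence at Ex 480/Em 540 nm.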
# UBC13 inh: human UBC13 polyubiquitination inhibition | P61088 | inhibition, % at 20 µM | UBC13 polyubiquitin chain formation, TR-FRET | AID 485273 | hit rate 0.47% among 330,000; in the data active = inhibition above about 45%, passing the limit was not always enough
# Target sequence (P61088 whole entry, looked up): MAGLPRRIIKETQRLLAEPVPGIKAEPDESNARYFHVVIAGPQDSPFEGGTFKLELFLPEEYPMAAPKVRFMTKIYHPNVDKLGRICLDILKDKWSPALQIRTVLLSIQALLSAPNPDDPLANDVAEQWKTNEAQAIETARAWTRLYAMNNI
# SENP8 confirm: confirmation of human SENP8 protease inhibitors. Recombinant SENP8, Z-RLRGG-aminoluciferin luminescence, 60 min. inhibition, % at 12.5 µM. hit rate 40% among 6,200. shares compounds with SENP7 inh;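 active = mean inhibition across replicates above about 50%, limit read from the data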
# SENP6 conf: confirmation of human SENP6 protease inhibitors; shares compounds with SENP7 inh; recombinant SENP6, Z-RLRGG-aminoluciferin luminescence; inhibition, % at 12.5 µM; hit rate 58% among 6,200
# SENP7 conf: confirmation of human SENP7 protease inhibitors | shares compounds with SENP7 inh | recombinant SENP7, Z-RLRGG-aminoluciferin luminescence, 40 min | inhibition, % at 12.5 µM | hit rate 69% among 6,200 | AID 488917
# Casp3 SENP sel: caspase-3 inhibition (SENP selectivity assay); purified caspase-3, Z-DEVD-aminoluciferin luminescence, 60 min; inhibition, % at 12.5 µM; shares compounds with SENP7 inh; hit rate 60% among 6,200;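 active = mean inhibition above about 50%, limit read from the data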;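 also: plate controls were enzyme with DMSO for no effect and wells without caspase-3 for full effect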
# SENP luc ctr: interferes with luciferase luminescence in SENP counter-screen. Pre-incubated SENP8/Z-RLRGG-aminoluciferin, luciferase luminescence interference. inhibition, % at 12.5 µM. shares compounds with SENP7 inh. hit rate 39% among 6,200. AID 488919;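 active = mean inhibition above about 50% when retested at one dose, limit read from the data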;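 also: plate controls were DMSO wells with completed reaction for no effect and substrate without enzyme for full effect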
# The depositor's hits bear a star; i = inactive; nt = no result shown. Sampled rows, rich in hits. Any-hit rate of the full collection: about 3%.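 The calls were made as follows, unless noted: active = mean inhibition above about 50% in the one-dose retest (limit read from the data); inactive = the rest.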
SMILES,SENP8 block-1,SENP8 block-2,SENP6 inh,SENP7 inh,Apaf-1 inh,UBC13 inh,SENP8 confirm,SENP6 conf,SENP7 conf,Casp3 SENP sel,SENP luc ctr
O=C(CCCN1C(=O)/C(=C\c2ccccc2)SC1=S)Nc1ccc(C(=O)O)cc1,66*,10,82*,23,0,-6,10,6,12,5,13
COc1ccc(C2NN=C(c3ccc(C)cc3)S2)cc1OC (stereo not given),92*,-394,93*,94*,1,33,10,22,26,26,11
COc1ccc(/C=C/c2nc(-c3ccccc3O)n[nH]2)cc1OC,-4,-117,67*,43,-2,0,65*,63*,85*,19,48
O=C1CCCC(=NNC(=O)c2cc3ccccc3cc2O)C1,89*,-192,90*,88*,-5,0,89*,92*,101*,93*,88*
CCCCCNC(=O)C1C(=O)Nc2ccccc2C(=O)N1c1c(C)cccc1C (stereo not given),nt,-44,nt,nt,nt,nt,nt,nt,nt,nt,nt
CC(C)c1ccc(/C=C/C2=NNC(=O)CC2)cc1,27,3,48,48,11,-4,nt,nt,nt,nt,nt
O=C(Nc1ccccn1)c1ccc(Br)s1,38,8,67*,65*,10,-4,66*,63*,88*,76*,67*
COc1ccc(C/C(N)=N/O)cc1,-6,8,-22,-1,-9,16,nt,nt,nt,nt,nt
C#CCOCCOCCOCCNc1nc(N2CCN(C(=O)[C@H](CCCCN)n3cc([C@@H](N)CC(C)C)nn3)CC2)nc(N2CCN(C(=O)[C@H](Cc3ccc(O)cc3)n3cc([C@@H](N)CC(C)C)nn3)CC2)n1,7,nt,14,7,11,37,nt,nt,nt,nt,nt
COc1ccc(OC)c(-n2nnnc2SCC(=O)Nc2ccc(C(=O)N3CCCCC3)cc2)c1,5,7,-11,57*,-5,6,7,6,1,-4,-3
c1cc2nnnn2nc1N1CCCCC1,5,5,1,58*,-24,-4,8,6,-3,-6,-8
C/C(=N\NC(=O)c1ccc(Br)cc1)c1ccccc1,38,20,70*,36,17,-2,24,55*,36,48,21
CC(=O)Oc1ccc2c(=O)c(-c3nc4ccccc4s3)coc2c1,94*,-112,98*,99*,3,2,45,39,30,72*,51*
C[C@H](CO)N1C[C@H](C)[C@@H](CN(C)Cc2cccc(F)c2)Oc2cc(-c3cccc(C#N)c3)ccc2S1(=O)=O,nt,9,nt,nt,nt,nt,nt,nt,nt,nt,nt
N#C/C(=C\c1ccccc1)C(=O)NNS(=O)(=O)c1ccc(Br)cc1,1,6,2,2,-5,-13,nt,nt,nt,nt,nt
O=C(O)c1cccc2c(/C=N/Nc3ccccn3)c[nH]c12,88*,14,90*,90*,-28,-10,65*,92*,93*,93*,47
O=C(NC(=S)Nc1ccccc1C(=O)O)c1ccc2ccccc2c1,-5,-104,67*,1,-7,10,14,8,7,18,21
O=Cc1ccc(-c2cccc([N+](=O)[O-])c2)o1,2,0,-7,3,2,-12,nt,nt,nt,nt,nt
O=C(c1cc(-c2ccc(Cl)c(Cl)c2)on1)N1CCCCC1,14,10,35,57*,12,1,20,20,24,12,5
CCC(=O)N1CCC(C)(C(=O)Nc2ccc3c(c2)OCO3)C1 (stereo not given),nt,14,nt,nt,nt,nt,nt,nt,nt,nt,nt
O=C(c1ccccc1)c1cccc(C(=O)c2ccccc2)c1,-13,8,-2,-4,26,8,nt,nt,nt,nt,nt
COc1ccc(OC2(C)CCN(Cc3ccc(-c4ccccc4)o3)C2)cc1 (stereo not given),nt,1,nt,nt,nt,nt,nt,nt,nt,nt,nt
CCCCCCN1C=CC(=C2C(=O)c3ccccc3C2=O)C=C1,85*,17,87*,76*,-1,-10,2,2,-4,-5,-2
Cc1csc(NC(=O)COc2ccc3c(c2)CCC3)n1,74*,6,82*,84*,5,9,81*,80*,96*,80*,46
CCCCn1nnnc1C(c1cc2ccccc2o1)N1CCN(c2cc(C)nc3ccccc23)CC1 (stereo not given),nt,-47,nt,nt,nt,nt,nt,nt,nt,nt,nt
SMILES,SENP8 block-1,SENP8 block-2,SENP6 inh,SENP7 inh,Apaf-1 inh,UBC13 inh,SENP8 confirm,SENP6 conf,SENP7 conf,Casp3 SENP sel,SENP luc ctr
O=C(Nc1cccnc1)c1ccc(Oc2ccccc2)cc1,78*,31,90*,89*,8,5,85*,88*,98*,85*,70*
N#Cc1ccc(C(=O)N2CCCCC2c2cc(C(=O)Nc3ccccc3Cl)no2)cc1 (stereo not given),nt,6,nt,nt,nt,nt,nt,nt,nt,nt,nt
S=c1sscc1-c1ccccc1,nt,35,nt,nt,nt,nt,nt,nt,nt,nt,nt
Cc1sc2nc(-c3ccccc3)oc(=O)c2c1C,76*,2,47,91*,7,18,62*,63*,64*,69*,34
c1ccc(-c2ccc(-c3ccccn3)s2)nc1,76*,-418,83*,84*,3,11,75*,81*,97*,86*,21
Cn1c(-c2ccc(Br)o2)nc2ccccc21,95*,4,97*,99*,-3,-2,0,98*,103*,98*,95*
Cc1ccc(-c2cc(C(=O)N3CCCCCC3)no2)cc1,49,7,61*,47,9,4,18,36,24,18,-2
Fc1ccccc1SCc1nnc(-c2ccccc2Br)o1,53*,1,14,43,4,12,66*,67*,86*,49,30
COc1ccc(NC(=O)C2Cc3c(-c4ccccc4Oc4ccccc4)ccnc3O2)cc1OC (stereo not given),nt,4,nt,nt,nt,nt,nt,nt,nt,nt,nt
C[C@H](CO)N1C[C@H](C)[C@H](CN(C)Cc2ccncc2)Oc2cc(-c3ccccc3F)ccc2S1(=O)=O,nt,3,nt,nt,nt,nt,nt,nt,nt,nt,nt
CCOC(=O)N1CCN(C(=O)c2cc3c(s2)-c2ccccc2OC3)CC1,-1,-437,-13,-1,10,20,nt,nt,nt,nt,nt
CC[C@@H](NC(=O)[C@H](Cc1ccccc1)NC(=O)CC[C@H]1O[C@@H](n2ccc(=O)[nH]c2=O)[C@H](O)[C@@H]1O)c1ccccc1,nt,11,nt,nt,nt,nt,nt,nt,nt,nt,nt
O=C(NNc1nc2ccccc2s1)Nc1ccccc1,-9,-4,-24,1,-6,-2,nt,nt,nt,nt,nt
O=C(COC(=O)Cn1cnc2ccccc21)Nc1cc(S(=O)(=O)N2CCOCC2)ccc1Cl,-4,9,2,-4,-4,7,nt,nt,nt,nt,nt
CCCNC(=O)C1(C)CCCN(C(=O)c2ccc(OC(F)F)cc2)C1 (stereo not given),nt,23,nt,nt,nt,nt,nt,nt,nt,nt,nt
